Measurements pooled from the literature.
Protocols differ between the studies behind these lines.
Observed: enzyme activity
CYP2C9: Cytochrome P450 2C9 (CYP2C9, Homo sapiens, UniProt P11712)
CYP2C8: Cytochrome P450 2C8 (CYP2C8, Homo sapiens, UniProt P10632)

SMILES | target | test | system | conditions | measurement | result
Nc1nc(N)c2nc(C(=O)NCc3cccc(C(F)(F)F)c3)cnc2n1 | CYP2C9 | inhibitor, luciferase |  | 10 µM | inhibition | -17.1%
Cc1cccc(F)c1N1CCC(N2Cc3cn(CC(C)(F)F)nc3N(Cc3ccccc3C(F)(F)F)C2=O)CC1 | CYP2C8 | inhibitor | human, liver microsomes |  | Ki | 7 µM
CC1(CO)C(O[C@@H]2O[C@H](C(=O)O)[C@@H](O)[C@H](O)[C@H]2O)CC[C@@]2(C)C1CC[C@]1(C)C2CC=C2[C@H]3CC(C)(C)[C@H](O)[C@@H](O)[C@]3(CO)[C@H](O)C[C@]21C (stereo partly drawn) | CYP2C8 | inhibitor, mass spectrometry | human, liver microsomes |  | IC50 | > 90 µg/mL
O=C(Nc1c2c(cc3c1CCC3)CCC2)NS(=O)(=O)/C=C/c1nccs1 | CYP2C8 | inhibitor | human, liver microsomes | 2 µM, pH 7.4 | inhibition | 59.1%
Cc1nc2c([nH]1)c(=O)n(C)c(=O)n2Cc1ccco1 | CYP2C9 | inhibitor | human, liver microsomes | 40 µM | inhibition | 7%
CON=C(N)c1ccc(-c2ccc(-c3ccc(C(N)=NOC)cc3)o2)cc1 | CYP2C8 | substrate |  |  | Km | 2600 nM
CCc1cc(/C(C)=N/OCc2ccc(C3CCCCC3)c(C(F)(F)F)c2)ccc1CN1CC(C(=O)O)C1 | CYP2C8 | inhibitor | human, liver microsomes | 200 µM, 20 min | inhibition | 17%
CCc1nc2c(C)cc(N3CCN(CC(=O)N4CC(O)C4)CC3)cn2c1N(C)c1nc(-c2ccc(F)cc2)c(C#N)s1 | CYP2C8 | inhibitor |  |  | kinact | 0.000588 s⁻¹
CCN(Cc1cnc2nc(N)nc(N)c2n1)c1ccc(C(=O)N2CCC(C(=O)OC)CC2)cc1 | CYP2C9 | inhibitor, luciferase |  | 10 µM | inhibition | -2.93%
